# Experimental data from ChEMBL document CHEMBL4428071 (J Med Chem, 2016).
# Calls of active or inactive are those of the source. The calls are words filed in the database; no cut-off is given here.
# Columns and labels:
# [1] = target: Cyclin-dependent kinase-like 3 (Homo sapiens) (UniProt Q8IVW4); assay: Inhibition of partial length human CDKL3 expressed in bacterial expression system assessed as activity remaining at 1 uM by kinome scan assay
# [2] = target: Mast/stem cell growth factor receptor Kit (Homo sapiens, UniProt P10721, T670I); assay: Inhibition of cKIT T670I mutant in human GIST-5R cells assessed as downregulation of ERK phosphorylation at T202/204 after 1 hr by Western blot analysis; format: cell-based
# In short: (§1)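 GIST-T1 or GIST-5R cells in DMEM with 10% FBS were treated with serially diluted compound for 1 h. Cells were then lysed and analysed by western blotting.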
# [3] = target: T1, Mast/stem cell growth factor receptor Kit (Homo sapiens, UniProt P10721); assay: Inhibition of His-tagged cKIT (unknown origin) expressed in Sf9 cells using Poly(4:1 Glu, Tyr) peptide as substrate after 1 hr by ADP-glo kinase assay
# [4] = Apparent volume of distribution in Sprague-Dawley rat at 1 mg/kg, iv measured up to 8 hrs post dosing; format: ADME, organism-based; conditions: in vivo, read-out: Vz
# In short: (§2)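 Male Sprague-Dawley rats, 8 weeks old, fasted overnight; iv dosing from a 1 mg/mL solution in 5% DMSO/40% PEG400/55% saline. Jugular-vein blood (~0.2 mL, heparinised) taken at 1, 5, 15, 30 min and 1, 2, 4, 6, 8 h; plasma held at -80 °C until analysis; n=3.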
# [5] = target: Serine/threonine-protein kinase 10 (Homo sapiens) (UniProt O94804); assay: Inhibition of partial length human LOK expressed in bacterial expression system assessed as activity remaining at 1 uM by kinome scan assay
# [6] = target: T1, Mast/stem cell growth factor receptor Kit; assay: Inhibition of wild type cKIT autophosphorylation at Y703 in human GIST-T1 cells at 100 nM after 1 hr by Western blot analysis; format: cell-based; in short: as §1
# [7] = AUC (0 to infinity) in Sprague-Dawley rat at 1 mg/kg, iv measured up to 8 hrs post dosing; format: ADME, organism-based; parameters: dose 1 mg/kg, route intravenous, time infinity; conditions: in vivo; in short: as §2
# Homo sapiens [8] = species on record: Homo sapiens; assay: Inhibition of TEL-fused cKIT L567P mutant (unknown origin) expressed in mouse BA/F3 cells assessed as cell growth inhibition after 72 hrs by cell titer-glo assay; format: cell-based
# In short: (§3)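 Cells seeded at 3000 per well and exposed to serial compound dilutions for 72 h. Viability read by CellTiter-Glo luminescence and normalised to DMSO controls; mean of three independent measurements. BaF3 lines kept IL-3-free in RPMI 1640/10% FBS after retroviral transduction and puromycin selection. GIST lines grown in DMEM/10% FBS.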
# [9] = system: Mast/stem cell growth factor receptor Kit (Homo sapiens), P10721 [T670I]; assay: Inhibition of TEL-fused cKIT T670I mutant (unknown origin) expressed in mouse BA/F3 cells assessed as cell growth inhibition after 72 hrs by cell titer-glo assay; format: cell-based; in short: as §3
# [10] = target: Vascular endothelial growth factor receptor 3 (Homo sapiens) (UniProt P35916); assay: Inhibition of TEL-fused partial length human FLT4 expressed in mouse BA/F3 cells after 72 hrs by cell titer-glo assay; format: cell-based; in short: as §3
# [11] = target: Proto-oncogene tyrosine-protein kinase receptor Ret (Homo sapiens) (UniProt P07949); assay: Inhibition of TEL-fused partial length human RET expressed in mouse BA/F3 cells after 72 hrs by cell titer-glo assay; format: cell-based; in short: as §3
# BaF3 = assay: Antitumor activity against TEL-fused cKIT T670I mutant expressing mouse BA/F3 cells allografted in nu/nu mouse assessed as tumor growth inhibition at 100 mg/kg/day, ip administered daily for 10 days; format: functional; conditions: 240 h, read-out: TGI
# In short: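 Female nu/nu mice, 5 weeks old at purchase, given 1 million BaF3-TEL-cKIT-T670I cells in PBS/Matrigel 1:1 subcutaneously on the right flank. At tumour volume 200–400 mm3, randomised into groups of 7 and dosed IP daily for 10 days (25, 50, 100 mg/kg/d or vehicle: 0.5% methylcellulose/0.4% Tween80 in water). Tumour volume (W2×L/2) and body weight recorded daily.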
# [12] = system: Mast/stem cell growth factor receptor Kit (Homo sapiens), P10721 [T670I]; assay: Inhibition of […] cKIT T670I mutant in human GIST-5R cells assessed as cell growth inhibition after 72 hrs by cell titer-glo assay; format: cell-based
# [13] = target: Receptor-type tyrosine-protein kinase FLT3 (Homo sapiens) (UniProt P36888); assay: Inhibition of TEL-fused partial length human FLT3 expressed in mouse BA/F3 cells after 72 hrs by cell titer-glo assay; format: cell-based; in short: as §3
# [14] = target: T1, Mast/stem cell growth factor receptor Kit; assay: Inhibition of wild type cKIT autophosphorylation at Y719 in human GIST-T1 cells at 100 nM after 1 hr by Western blot analysis; format: cell-based; in short: as §1
# Homo sapiens [15] = species on record: Homo sapiens; assay: Induction of apoptosis in human GIST5R cells assessed as increase in cleaved PARP levels after 24 hrs by Western blot analysis; format: functional, cell-based
# In short: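 GIST-T1 or GIST-5R cells in DMEM with 10% FBS were exposed to serially diluted compound for 24 h. Apoptosis was assessed by western blot with PARP and GAPDH antibodies.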
# [16] = target: Epithelial discoidin domain-containing receptor 1 (Homo sapiens) (UniProt Q08345); assay: Inhibition of partial length human DDR1 expressed in bacterial expression system assessed as activity remaining at 1 uM by kinome scan assay
# [17] = system: Mast/stem cell growth factor receptor Kit (Homo sapiens), P10721 [V559D,T670I]; assay: Inhibition of TEL-fused cKIT T670I/V559D double mutant (unknown origin) expressed in mouse BA/F3 cells assessed as cell growth inhibition after 72 hrs by cell titer-glo assay; format: cell-based; in short: as §3
# [18] = target: T1, Mast/stem cell growth factor receptor Kit; assay: Inhibition of wild type cKIT in human GIST-T1 cells assessed as downregulation of ERK phosphorylation at T202//204 after 1 hr by Western blot analysis; format: cell-based
# In short: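 GIST-T1 cells in DMEM with 10% FBS were exposed to serially diluted compound for 1 h, then lysed. Lysates were analysed by western blot with phospho-specific antibodies against AKT (Ser473), ERK1/2 (Thr202/Tyr204) and S6 ribosomal protein (Ser235/236), each alongside its total protein.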
# [19] = Solubility of the compound in pure water; format: physicochemical
# In short: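 Solubility measured in PBS pH 7.4 and in pure water, reported as µg/mL.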
# T1 sequence (P10721 whole entry): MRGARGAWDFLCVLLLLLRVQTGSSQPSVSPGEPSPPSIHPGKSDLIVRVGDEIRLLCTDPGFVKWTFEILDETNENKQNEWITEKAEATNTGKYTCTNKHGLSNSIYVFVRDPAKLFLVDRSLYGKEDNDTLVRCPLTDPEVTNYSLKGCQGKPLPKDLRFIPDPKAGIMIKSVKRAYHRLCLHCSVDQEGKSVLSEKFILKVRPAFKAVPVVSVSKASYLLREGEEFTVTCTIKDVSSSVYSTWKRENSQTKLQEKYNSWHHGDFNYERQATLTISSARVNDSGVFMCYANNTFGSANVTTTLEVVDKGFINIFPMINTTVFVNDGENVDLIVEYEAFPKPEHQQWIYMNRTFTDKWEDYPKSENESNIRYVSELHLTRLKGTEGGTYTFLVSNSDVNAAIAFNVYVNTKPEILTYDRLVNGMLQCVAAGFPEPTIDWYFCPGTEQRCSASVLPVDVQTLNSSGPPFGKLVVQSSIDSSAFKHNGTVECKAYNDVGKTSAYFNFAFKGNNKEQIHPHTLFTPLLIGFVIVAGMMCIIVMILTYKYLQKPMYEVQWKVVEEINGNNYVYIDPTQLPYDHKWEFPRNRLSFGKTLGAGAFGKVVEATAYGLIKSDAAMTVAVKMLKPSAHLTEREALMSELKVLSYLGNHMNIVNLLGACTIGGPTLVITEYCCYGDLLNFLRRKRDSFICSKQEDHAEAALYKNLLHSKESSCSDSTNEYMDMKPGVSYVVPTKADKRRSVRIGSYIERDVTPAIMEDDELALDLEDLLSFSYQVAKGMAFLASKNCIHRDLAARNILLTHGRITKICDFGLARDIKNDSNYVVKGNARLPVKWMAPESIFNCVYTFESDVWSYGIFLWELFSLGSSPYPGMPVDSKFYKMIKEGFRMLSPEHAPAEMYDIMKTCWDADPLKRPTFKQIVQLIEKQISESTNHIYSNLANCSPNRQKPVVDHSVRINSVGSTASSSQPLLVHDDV
# Chain of Mast/stem cell growth factor receptor Kit (Homo sapiens), P10721 [T670I] (P10721 whole entry T670I, the tested form may be a part): as the sequence (P10721 whole entry) above, with T670I counted along it
# Chain of Receptor-type tyrosine-protein kinase FLT3 (Homo sapiens) (P36888 whole entry, the tested form may be a part): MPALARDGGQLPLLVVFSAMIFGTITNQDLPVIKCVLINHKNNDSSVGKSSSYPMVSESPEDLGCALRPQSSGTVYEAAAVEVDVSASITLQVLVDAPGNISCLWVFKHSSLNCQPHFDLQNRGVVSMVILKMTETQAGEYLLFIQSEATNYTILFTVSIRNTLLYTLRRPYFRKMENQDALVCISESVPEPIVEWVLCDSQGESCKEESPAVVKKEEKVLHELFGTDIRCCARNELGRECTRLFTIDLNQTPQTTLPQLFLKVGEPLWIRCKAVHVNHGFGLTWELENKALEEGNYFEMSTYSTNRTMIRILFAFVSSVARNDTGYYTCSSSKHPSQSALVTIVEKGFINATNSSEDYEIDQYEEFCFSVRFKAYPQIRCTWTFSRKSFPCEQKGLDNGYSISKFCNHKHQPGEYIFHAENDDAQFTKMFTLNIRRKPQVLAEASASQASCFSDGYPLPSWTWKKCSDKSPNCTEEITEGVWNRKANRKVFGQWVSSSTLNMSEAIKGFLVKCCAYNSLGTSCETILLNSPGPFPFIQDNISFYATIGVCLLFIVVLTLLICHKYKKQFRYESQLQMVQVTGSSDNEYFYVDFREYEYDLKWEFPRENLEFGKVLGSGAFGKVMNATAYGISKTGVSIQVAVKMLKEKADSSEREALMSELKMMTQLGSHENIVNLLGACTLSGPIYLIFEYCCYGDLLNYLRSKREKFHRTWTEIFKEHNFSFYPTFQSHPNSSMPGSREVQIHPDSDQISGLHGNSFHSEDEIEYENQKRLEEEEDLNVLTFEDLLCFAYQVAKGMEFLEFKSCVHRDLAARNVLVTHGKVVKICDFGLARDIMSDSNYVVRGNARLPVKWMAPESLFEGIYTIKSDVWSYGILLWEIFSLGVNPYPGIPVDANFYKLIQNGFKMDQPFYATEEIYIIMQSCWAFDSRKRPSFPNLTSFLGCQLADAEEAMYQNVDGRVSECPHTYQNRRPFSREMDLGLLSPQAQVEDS
# Chain of Vascular endothelial growth factor receptor 3 (Homo sapiens) (P35916 whole entry, the tested form may be a part): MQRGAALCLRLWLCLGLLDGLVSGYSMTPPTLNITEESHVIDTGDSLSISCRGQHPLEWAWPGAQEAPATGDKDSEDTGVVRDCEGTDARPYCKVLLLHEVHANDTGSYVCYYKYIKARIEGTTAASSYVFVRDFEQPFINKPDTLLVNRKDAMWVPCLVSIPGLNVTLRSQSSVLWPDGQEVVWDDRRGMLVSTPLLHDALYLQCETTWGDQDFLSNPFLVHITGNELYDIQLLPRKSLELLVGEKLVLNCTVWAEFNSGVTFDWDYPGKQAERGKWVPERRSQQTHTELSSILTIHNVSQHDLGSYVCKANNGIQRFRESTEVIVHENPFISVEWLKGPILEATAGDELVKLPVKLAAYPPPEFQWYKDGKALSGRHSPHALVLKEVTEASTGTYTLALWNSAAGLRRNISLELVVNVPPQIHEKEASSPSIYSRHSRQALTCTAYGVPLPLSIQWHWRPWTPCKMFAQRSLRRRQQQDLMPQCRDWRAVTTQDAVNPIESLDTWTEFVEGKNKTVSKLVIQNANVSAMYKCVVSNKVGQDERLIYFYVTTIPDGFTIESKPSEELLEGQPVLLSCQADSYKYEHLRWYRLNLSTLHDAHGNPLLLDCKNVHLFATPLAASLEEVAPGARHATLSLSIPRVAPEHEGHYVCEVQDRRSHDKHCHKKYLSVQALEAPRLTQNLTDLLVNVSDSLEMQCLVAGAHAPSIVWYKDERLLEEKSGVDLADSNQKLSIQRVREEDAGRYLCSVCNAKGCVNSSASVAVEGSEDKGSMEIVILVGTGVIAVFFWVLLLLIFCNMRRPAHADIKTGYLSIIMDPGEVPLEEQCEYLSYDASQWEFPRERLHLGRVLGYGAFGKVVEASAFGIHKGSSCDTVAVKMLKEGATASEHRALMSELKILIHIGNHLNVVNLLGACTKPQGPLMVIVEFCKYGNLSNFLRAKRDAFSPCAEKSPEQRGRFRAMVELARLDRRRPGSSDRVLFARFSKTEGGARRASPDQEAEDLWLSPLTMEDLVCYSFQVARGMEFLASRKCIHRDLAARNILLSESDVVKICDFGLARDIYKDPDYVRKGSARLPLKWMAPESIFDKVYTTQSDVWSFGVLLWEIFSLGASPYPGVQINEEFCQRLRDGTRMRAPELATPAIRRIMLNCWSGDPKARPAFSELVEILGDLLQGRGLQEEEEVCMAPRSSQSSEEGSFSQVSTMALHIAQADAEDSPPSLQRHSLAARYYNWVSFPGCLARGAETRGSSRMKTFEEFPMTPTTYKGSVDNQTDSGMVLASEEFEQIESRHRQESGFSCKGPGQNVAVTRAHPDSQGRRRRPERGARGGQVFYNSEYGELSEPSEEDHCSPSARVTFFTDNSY
# Chain of Proto-oncogene tyrosine-protein kinase receptor Ret (Homo sapiens) (P07949 whole entry, the tested form may be a part): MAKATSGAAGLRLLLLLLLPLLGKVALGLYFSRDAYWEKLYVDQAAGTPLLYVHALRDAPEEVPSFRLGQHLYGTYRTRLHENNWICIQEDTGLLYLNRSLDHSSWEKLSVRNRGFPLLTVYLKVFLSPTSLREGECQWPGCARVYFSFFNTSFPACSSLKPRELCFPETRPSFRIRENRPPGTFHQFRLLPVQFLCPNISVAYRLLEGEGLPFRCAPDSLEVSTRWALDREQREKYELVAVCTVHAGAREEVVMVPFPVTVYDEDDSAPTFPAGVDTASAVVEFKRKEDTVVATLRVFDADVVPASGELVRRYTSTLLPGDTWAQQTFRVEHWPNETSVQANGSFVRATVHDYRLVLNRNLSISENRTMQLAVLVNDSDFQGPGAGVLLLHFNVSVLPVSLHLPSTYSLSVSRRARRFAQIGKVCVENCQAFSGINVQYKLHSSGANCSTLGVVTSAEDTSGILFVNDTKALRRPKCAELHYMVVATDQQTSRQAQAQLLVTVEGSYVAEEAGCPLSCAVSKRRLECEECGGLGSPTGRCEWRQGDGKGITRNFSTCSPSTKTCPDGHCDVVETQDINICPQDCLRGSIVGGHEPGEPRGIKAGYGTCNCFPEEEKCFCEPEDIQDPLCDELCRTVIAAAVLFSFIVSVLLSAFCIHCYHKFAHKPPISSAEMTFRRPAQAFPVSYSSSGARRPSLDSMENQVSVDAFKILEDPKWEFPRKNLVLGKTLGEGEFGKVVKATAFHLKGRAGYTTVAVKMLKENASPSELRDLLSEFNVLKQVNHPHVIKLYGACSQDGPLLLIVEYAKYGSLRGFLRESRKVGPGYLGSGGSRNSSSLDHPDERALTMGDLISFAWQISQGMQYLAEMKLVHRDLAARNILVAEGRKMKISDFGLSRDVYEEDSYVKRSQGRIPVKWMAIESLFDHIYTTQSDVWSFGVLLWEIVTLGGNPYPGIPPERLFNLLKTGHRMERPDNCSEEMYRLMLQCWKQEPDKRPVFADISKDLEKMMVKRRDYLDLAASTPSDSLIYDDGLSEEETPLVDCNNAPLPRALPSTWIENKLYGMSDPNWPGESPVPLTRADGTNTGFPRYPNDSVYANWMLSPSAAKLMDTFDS
# Chain of Mast/stem cell growth factor receptor Kit (Homo sapiens), P10721 [V559D,T670I] (P10721 whole entry V559D/T670I, the tested form may be a part): as the sequence (P10721 whole entry) above, with V559D, T670I counted along it
smiles,measurement,setting,value
CCC(=O)NCC1CCN(c2ccc(NC(=O)Nc3cccc(Oc4ccnc5cc(OC)c(OC)cc45)c3)cc2C(F)(F)F)CC1,Activity,[1],0.3%
same,EC50,[2],< 100 nM
same,IC50,[3],33 nM
same,Vd,[4],7.91 L/kg
same,Activity,[5],0.35%
same,inhibition,[6],Active
same,AUC,[7],385 ng·h/mL
same,GI50,Homo sapiens [8],23 nM
same,GI50,[9],63 nM
same,GI50,[10],240 nM
same,GI50,[11],120 nM
same,inhibition in vivo at 100 mg/kg/day,BaF3,47.7%
same,GI50,[12],26 nM
same,GI50,[13],99 nM
same,inhibition,[14],Active
same,Activity,Homo sapiens [15],Dose-dependent effect
same,Activity,[16],< 1%
same,GI50,[17],73 nM
same,EC50,[18],< 100 nM
same,solubility,[19],78 µM
